The values below come from ChEMBL document CHEMBL1154352, “Toll-like receptor 7 selective synthetic oligoribonucleotide agonists: synthesis and structure-activity relationship studies” (J Med Chem, 2009).

In experiment [1] the target is T1, Toll-like receptor 7 (Homo sapiens) (UniProt Q9NYK1).
T1 sequence (whole entry): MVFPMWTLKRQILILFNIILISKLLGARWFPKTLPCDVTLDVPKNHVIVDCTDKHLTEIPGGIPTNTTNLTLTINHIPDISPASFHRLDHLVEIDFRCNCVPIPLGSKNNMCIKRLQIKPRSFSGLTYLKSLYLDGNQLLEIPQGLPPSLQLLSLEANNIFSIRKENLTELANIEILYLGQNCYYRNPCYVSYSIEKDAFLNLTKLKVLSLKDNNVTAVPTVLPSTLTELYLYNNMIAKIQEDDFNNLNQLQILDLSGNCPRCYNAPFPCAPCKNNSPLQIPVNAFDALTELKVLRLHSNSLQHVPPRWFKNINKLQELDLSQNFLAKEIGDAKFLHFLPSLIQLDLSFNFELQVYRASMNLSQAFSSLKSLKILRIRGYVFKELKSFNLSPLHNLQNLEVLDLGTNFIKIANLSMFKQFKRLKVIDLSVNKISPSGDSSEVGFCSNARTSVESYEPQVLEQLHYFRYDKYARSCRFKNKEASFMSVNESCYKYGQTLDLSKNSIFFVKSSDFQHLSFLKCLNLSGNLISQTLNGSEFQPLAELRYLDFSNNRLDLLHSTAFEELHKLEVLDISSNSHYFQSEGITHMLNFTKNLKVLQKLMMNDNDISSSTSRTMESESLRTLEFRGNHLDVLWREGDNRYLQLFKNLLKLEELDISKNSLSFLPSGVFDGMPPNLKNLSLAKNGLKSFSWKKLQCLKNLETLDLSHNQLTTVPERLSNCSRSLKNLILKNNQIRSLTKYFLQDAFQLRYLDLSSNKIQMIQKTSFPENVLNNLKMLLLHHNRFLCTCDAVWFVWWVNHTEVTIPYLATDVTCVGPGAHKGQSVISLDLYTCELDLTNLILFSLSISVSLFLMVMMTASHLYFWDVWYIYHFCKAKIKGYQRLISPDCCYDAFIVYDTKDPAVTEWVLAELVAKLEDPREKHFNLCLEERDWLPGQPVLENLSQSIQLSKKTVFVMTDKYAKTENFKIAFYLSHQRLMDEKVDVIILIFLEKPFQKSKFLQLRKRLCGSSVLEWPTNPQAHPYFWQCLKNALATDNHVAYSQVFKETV
Kind of experiment: Activation of human TLR7 expressed in HEK293XL assessed as fold induction of NF-kappaB activity at 50 ug/ml after 18 hrs by reporter gene assay relative to control. The method, boiled down: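 HEK293 cells stably expressing human TLR7 or TLR8, transiently transfected with SEAP reporter plasmid; medium replaced, SIMRA compounds added, 18 h incubation. Supernatant SEAP measured by QuantiBlue; expressed as fold increase in NF-κB activity over PBS control. Tabulated data at 50 μg/mL, representative of three independent experiments.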

In experiment [2] the target is T2, Toll-like receptor 9 (Mus musculus) (UniProt Q9EQU3).
T2 sequence (whole entry): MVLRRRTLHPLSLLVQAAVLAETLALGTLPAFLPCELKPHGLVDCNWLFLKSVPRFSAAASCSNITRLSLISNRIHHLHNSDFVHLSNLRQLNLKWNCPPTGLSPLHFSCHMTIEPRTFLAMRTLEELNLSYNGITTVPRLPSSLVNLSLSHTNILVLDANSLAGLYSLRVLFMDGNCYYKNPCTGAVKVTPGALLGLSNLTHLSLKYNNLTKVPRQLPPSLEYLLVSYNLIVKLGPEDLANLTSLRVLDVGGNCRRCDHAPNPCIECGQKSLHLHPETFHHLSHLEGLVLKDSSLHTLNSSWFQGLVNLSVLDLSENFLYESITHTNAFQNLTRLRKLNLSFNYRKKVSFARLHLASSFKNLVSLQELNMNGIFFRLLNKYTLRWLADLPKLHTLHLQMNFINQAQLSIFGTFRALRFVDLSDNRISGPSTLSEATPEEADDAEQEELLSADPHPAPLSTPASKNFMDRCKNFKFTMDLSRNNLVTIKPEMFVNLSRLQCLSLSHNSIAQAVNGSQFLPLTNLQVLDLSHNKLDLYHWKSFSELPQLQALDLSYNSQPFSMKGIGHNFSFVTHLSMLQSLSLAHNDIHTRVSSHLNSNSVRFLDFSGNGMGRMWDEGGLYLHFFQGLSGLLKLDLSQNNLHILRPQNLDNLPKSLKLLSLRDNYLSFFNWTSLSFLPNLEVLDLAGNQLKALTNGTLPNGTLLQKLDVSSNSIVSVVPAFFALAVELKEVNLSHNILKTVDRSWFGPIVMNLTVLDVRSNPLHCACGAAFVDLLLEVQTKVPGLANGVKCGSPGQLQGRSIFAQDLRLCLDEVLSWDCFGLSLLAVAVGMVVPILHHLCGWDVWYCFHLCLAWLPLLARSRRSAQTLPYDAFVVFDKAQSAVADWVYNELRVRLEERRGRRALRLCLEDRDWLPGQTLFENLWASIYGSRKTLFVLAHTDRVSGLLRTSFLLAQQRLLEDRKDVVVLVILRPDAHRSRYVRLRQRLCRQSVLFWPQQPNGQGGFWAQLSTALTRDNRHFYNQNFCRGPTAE
The experiment is described as follows: Activation of mouse TLR9 expressed in HEK293 assessed as induction of NF-kappaB activity reporter gene assay. The experiment is classed as cell-based. On the technique in general: Reporter assays use an easily measured gene product as a stand-in for the process of interest.

Experiment [3] deals with Splenocyte. The experiment is described as follows: Immunomodulatory activity in C57BL/6 mouse splenocytes bearing TLR7 receptor assessed as IL6 release at 100 ug/ml after 24 hrs by ELISA. The format is functional, cell-based. An outline of the steps: (§1)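 C57BL/6 splenocytes in RPMI 1640 with 10% FBS, penicillin/streptomycin, 2 mM L-glutamine, plated at 5 × 10^6 cells/mL; compounds in PBS added, 37 °C for 24 h. Supernatant IL-12 and IL-6 by ELISA; representative of three independent experiments.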

Experiment [4] relates to Splenocyte. The experiment is described as follows: Immunomodulatory activity in C57BL/6 mouse splenocytes bearing TLR7 receptor assessed as IL12 release at 100 ug/ml after 24 hrs by ELISA. The experiment is classed as functional, cell-based. The method, boiled down:
as §1
In general terms: An ELISA detects its analyte on a solid surface through an enzyme-linked reagent.

Calls of active or inactive are those of the source. The calls are words filed in the database; no cut-off is given here.

For the molecule `Nc1ccn([C@@H]2O[C@H](COP(=O)(S)O[C@H]3[C@@H](O)[C@H](n4cnc5c(N)ncnc54)O[C@@H]3COP(=O)(S)O[C@H]3[C@@H](O)[C@H](n4cnc5c(N)ncnc54)O[C@@H]3CO)[C@@H](OP(=O)(S)OC[C@H]3O[C@@H](n4ccc(=O)[nH]c4=O)[C@H](O)[C@@H]3OP(=O)(S)OC[C@H]3O[C@@H](n4ccc5c(=O)[nH]c(N)nc54)[C@H](O)[C@@H]3OP(=O)(S)OC[C@H]3O[C@@H](n4ccc(N)nc4=O)[C@H](O)[C@@H]3OP(=O)(S)OC[C@H]3O[C@@H](n4ccc5c(=O)[nH]c(N)nc54)[C@H](O)[C@@H]3OP(=O)(S)OC[C@H]3O[C@@H](n4cnc5c(N)ncnc54)[C@H](O)[C@@H]3OP(=O)(S)OC[C@H]3O[C@@H](n4ccc(N)nc4=O)[C@H](O)[C@@H]3OP(=O)(S)OC[C@H]3O[C@@H](n4ccc(=O)[nH]c4=O)[C@H](O)[C@@H]3OP(=O)(S)OC[C@H]3O[C@@H](n4ccc(=O)[nH]c4=O)[C@H](O)[C@@H]3OP(=O)(S)OCC(O)COP(=O)(S)O[C@H]3[C@@H](O)[C@H](n4ccc(=O)[nH]c4=O)O[C@@H]3COP(=O)(S)O[C@H]3[C@@H](O)[C@H](n4ccc(=O)[nH]c4=O)O[C@@H]3COP(=O)(S)O[C@H]3[C@@H](O)[C@H](n4ccc(N)nc4=O)O[C@@H]3COP(=O)(S)O[C@H]3[C@@H](O)[C@H](n4cnc5c(N)ncnc54)O[C@@H]3COP(=O)(S)O[C@H]3[C@@H](O)[C@H](n4ccc5c(=O)[nH]c(N)nc54)O[C@@H]3COP(=O)(S)O[C@H]3[C@@H](O)[C@H](n4ccc(N)nc4=O)O[C@@H]3COP(=O)(S)O[C@H]3[C@@H](O)[C@H](n4ccc5c(=O)[nH]c(N)nc54)O[C@@H]3COP(=O)(S)O[C@H]3[C@@H](O)[C@H](n4ccc(=O)[nH]c4=O)O[C@@H]3COP(=O)(S)O[C@H]3[C@@H](O)[C@H](n4ccc(N)nc4=O)O[C@@H]3COP(=O)(S)O[C@H]3[C@@H](O)[C@H](n4cnc5c(N)ncnc54)O[C@@H]3COP(=O)(S)O[C@H]3[C@@H](O)[C@H](n4cnc5c(N)ncnc54)O[C@@H]3CO)[C@H]2O)c(=O)n1` (some centres undefined), the fold change (FC) in experiment [1] was determined as 6.5. Moreover, in experiment [2], the outcome was inactive. The result in experiment [3] and in experiment [4] was Active.
